Screens: PubChem BioAssay, Broad Institute
PDI inh: inhibitors of human PDI, primary screen, biochemical, turbidity, single point, plate reader; Protein disulfide-isomerase (Homo sapiens), P07237; PDI insulin aggregation turbidity, A650, 90 min; inhibition, % at 10 µM; 350,000 tested, 0.052% active;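 active = mean inhibition across replicates of 30% or more, whatever share of single replicates reach that level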
Ecoli rRNA inh: reduced GFP signal of wild-type E. coli, primary screen, bacterial rRNA inhibitor project, GFP/RFP fluorescence, OD600, single point; 350,000 tested, 1.6% active; GFP signal change (wild-type ribosome), % (test concentration not listed); E. coli WT GFP vs humanized-ribosome RFP mutants, 24 h; active compounds read low; DMSO median 0, no signal -100;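 active = significant combined selectivity score with lowered wild-type GFP, culture density cut under 30%, mutant RFP and density less affected; inactive = any of these conditions unmet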
HIV Env fusion: inhibitors of HIV-1 Env-driven cell-cell fusion, primary screen, HeLa-JRFL effector, CEM21 target cells, luciferase. 360,000 tested, 1.1% active. inhibition, % at 12.3 µM;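 active = mean replicate inhibition score of at least 50 and every replicate individually at or above 50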
PvdQ acylase: P. aeruginosa PvdQ acylase inhibitors, primary screen, biochemical, fluorescence, plate reader and imaging, single point. PvdQ acylase [Pseudomonas aeruginosa LESB58]. inhibition, % at 10 µM. 340,000 tested, 0.063% active. AID 488965, 2010. purified PvdQ acylase; in the data active = inhibition above about 30%, passing the limit was not always enough
ERp5 block: inhibitors of ERp5-driven insulin aggregation, primary screen, biochemical, turbidity, absorbance 650 nm, single point; Protein disulfide-isomerase A6 (Homo sapiens), Q15084; 90 min; inhibition, % at 9.99 µM; 350,000 tested, 0.05% active;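 active = mean replicate inhibition above about 25%, with every replicate also reaching it, limit read from the data, passing the limit was not always enough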
Target sequence (Q15084 whole entry, looked up): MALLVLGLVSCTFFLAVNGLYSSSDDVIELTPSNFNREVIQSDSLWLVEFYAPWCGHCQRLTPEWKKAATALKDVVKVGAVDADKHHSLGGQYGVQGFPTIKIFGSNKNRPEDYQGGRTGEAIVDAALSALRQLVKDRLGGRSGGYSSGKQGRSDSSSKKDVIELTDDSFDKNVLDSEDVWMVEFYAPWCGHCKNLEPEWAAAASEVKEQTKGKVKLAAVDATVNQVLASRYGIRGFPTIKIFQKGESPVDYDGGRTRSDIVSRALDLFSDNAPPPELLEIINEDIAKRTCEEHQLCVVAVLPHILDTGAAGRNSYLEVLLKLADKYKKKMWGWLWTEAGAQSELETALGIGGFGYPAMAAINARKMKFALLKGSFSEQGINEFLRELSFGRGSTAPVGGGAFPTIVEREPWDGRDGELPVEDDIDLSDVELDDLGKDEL
FN deposition inh: inhibitors of fibronectin matrix deposition, primary screen, AH1F cells, Alexa488-fibronectin fluorescence, plate reader | AH1F fibroblasts, overnight | inhibition, % at 12.6 µM | 350,000 tested, 0.086% active;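 active = mean inhibition across replicates of 30% or more, regardless of how many single replicates reach that level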
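Assay system: AH1F fibroblast monolayer, labelled fibronectin deposition. Amount: 10000 cells per well. Also added: labelled fibronectin 24 nM. Compound: single-point pinned compound. Incubation: cell attachment 1 h, compound and FN exposure overnight. Detection: fluorescence after three HBSS washes, excitation 485 nm, emission 525 nm. Read-out: inhibition of fibronectin deposition signal.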
Large screens that a line does not name were inactive; [ ] = another dose, or the depositor's remark. This is a sample that favours compounds with a hit; in the whole collection about 2.2% have one here.

NC(Cc1ccc(C(F)(F)F)cc1)c1csc(NC(=O)NCCc2ccccc2)n1 (configuration not stated)	HIV Env fusion 66 (no result: PvdQ acylase)
CC1(C)CC(N2CCCCC2)=CC(=[N+]2CCCCC2)C1	Ecoli rRNA inh -37
Cc1ccc(-c2nc(N=Nc3ccc(O)cc3)n[nH]2)cc1	none (no result: Ecoli rRNA inh, HIV Env fusion, ERp5 block, FN deposition inh)
O=C(CNCc1ccc(Cl)cc1)Nc1ccc(C(=O)N2CCCCC2)cc1	none
Cc1ccc(C2C(C(=O)c3cccs3)=C(O)C(=O)N2c2ccc(S(N)(=O)=O)cc2)cc1 (configuration not stated)	none
CN1C(=O)NC(c2ccccc2)C2=C1CN(c1cccc(C(F)(F)F)c1)C2=O (configuration not stated)	PDI inh 31 (no result: Ecoli rRNA inh, ERp5 block)
C[C@H](CO)N1C[C@H](C)[C@H](CN(C)S(=O)(=O)c2cccs2)Oc2ccc(NC(=O)NC3CCCCC3)cc2CC1=O	HIV Env fusion 84[16.7 µM] (no result: PDI inh, PvdQ acylase)
CO[C@@H]1CN(C)C(=O)c2ccc(NC(=O)C3CCC3)cc2OC[C@@H](C)N(S(=O)(=O)c2ccc(Cl)cc2)C[C@H]1C	none (no result: PDI inh, HIV Env fusion, PvdQ acylase)
CCCCc1c(O)nc(SCC(=O)c2ccccc2)n(-c2ccccc2C)c1=O	Ecoli rRNA inh -31.9
COc1ccccc1CNC(=O)C1CCC(CNS(=O)(=O)c2cccs2)CC1 (configuration not stated)	none
COc1ccc(C(=O)Nc2ccc(OCc3ccccc3)cc2)cc1[N+](=O)[O-]	none (no result: Ecoli rRNA inh, ERp5 block)
COC(=O)c1ccc(/C=C(\C#N)c2ccccn2)cc1	PvdQ acylase 71
Cc1cc2c(sc3ccccc32)c(C)n1	Ecoli rRNA inh -23.6
COc1c(-c2ccc(O)cc2)oc2cc(O)cc(O)c2c1=O	Ecoli rRNA inh -20.2 (no result: PDI inh, HIV Env fusion, FN deposition inh)
C[C@H]1CCCCO[C@@H](CN(C)C(=O)c2ccccc2)[C@@H](C)CN([C@@H](C)CO)C(=O)c2cc(NC(=O)Nc3ccc(C(F)(F)F)cc3)ccc2O1	HIV Env fusion 67.8[16.7 µM] (no result: PDI inh, PvdQ acylase, FN deposition inh)
COc1ccc(CSc2nncn2C)cc1F	HIV Env fusion 60
Cc1noc(C)c1NC(=O)Nc1ccc2c(c1)C(=O)N([C@H](C)CO)C[C@H](C)[C@@H](CN(C)S(=O)(=O)c1cn(C)cn1)OCCCC[C@H](C)O2	none (no result: PDI inh, PvdQ acylase, FN deposition inh)
C[C@H]1CN([C@@H](C)CO)C(=O)c2cc(NC(=O)Cc3ccccc3)ccc2O[C@H]1CN(C)Cc1ccc(C(=O)O)cc1	none (no result: PDI inh, PvdQ acylase)
O=C(NC1CCCC1)[C@@H]1[C@@H](CO)[C@@H]2Cn3c(ccc(-c4cccnc4)c3=O)[C@H]1N2CC1CC1	ERp5 block 28 (no result: PDI inh, HIV Env fusion, PvdQ acylase, FN deposition inh)
Cc1ccccc1-n1c(=O)c2ccccc2n2cnnc12	HIV Env fusion 83 (no result: Ecoli rRNA inh, ERp5 block)
COc1ccc([C@@H]2[C@@H]3C(=O)N(C(C)(C)C)C(=O)[C@@H]3[C@]3(Cc4ccc(Cl)cc4)C(=O)N(c4cccc(C)c4)C(=O)N23)cc1	HIV Env fusion 89.7
COc1ccc(CNC(=O)Nc2ccc([N+](=O)[O-])cc2)cc1	none
Cc1ccc(C(=O)CNc2ccc(Cl)cc2)cc1	none
O=C(O)CC1(CC(=O)NCc2ccc(-c3cccs3)cc2)CCCCC1	Ecoli rRNA inh -20
COc1ccc(NC(=O)Nc2ccc3c(c2)C(=O)N([C@@H](C)CO)C[C@H](C)[C@H](CN(C)Cc2ccccc2)OCCCC[C@H](C)O3)cc1	HIV Env fusion 86[16.7 µM] (no result: PDI inh, PvdQ acylase)
CNS(=O)(=O)c1cccc(C(=O)NCC(c2cccs2)N(C)C)c1 (configuration not stated)	none (no result: Ecoli rRNA inh, ERp5 block)
CCn1c(SC(C)C(=O)NCC2CCCO2)nc2scc(-c3ccccc3)c2c1=O (configuration not stated)	none
C[C@@H]1O[C@@H](O[C@H]2[C@H](O)[C@@H](O)[C@H](Oc3c(-c4ccc(O)cc4)oc4cc(O)cc(O)c4c3=O)O[C@@H]2CO)[C@H](O)[C@H](O)[C@H]1O	PDI inh 54.9
CC1(C)Cc2c(ccc3ccccc23)C(=O)N1	HIV Env fusion 79.7 (no result: Ecoli rRNA inh, ERp5 block, FN deposition inh)
CCOc1ccc(CNC2CCCc3ccccc32)cc1 (configuration not stated)	PvdQ acylase 38
C[C@@H]1CN([C@@H](C)CO)C(=O)c2cc(C3=CCCC3)cnc2O[C@H]1CN(C)S(=O)(=O)c1cn(C)cn1	none (no result: PDI inh, PvdQ acylase)
CN(C)C(CNC(=O)c1cc(S(=O)(=O)N(C)c2ccccc2)ccc1Cl)c1cccs1 (configuration not stated)	Ecoli rRNA inh -34.8
Cc1nc(SCC(=O)Nc2c(C)nn(C)c2C)c2cnn(-c3ccccc3)c2n1	HIV Env fusion 64 (no result: Ecoli rRNA inh, ERp5 block)
Cc1ccc2nc(-c3ccc(NC(=S)NCC(C)(C)CN(C)C)cc3)sc2c1	Ecoli rRNA inh -36
C[C@@H]1CCCCO[C@@H](CN(C)Cc2ccc(C(F)(F)F)cc2)[C@H](C)CN([C@@H](C)CO)C(=O)c2cc(NC(=O)Nc3ccc(C(F)(F)F)cc3)ccc2O1	HIV Env fusion 58.9[16.7 µM] (no result: PDI inh, PvdQ acylase, ERp5 block)
CCn1c(=NC(=O)CS(=O)(=O)c2ccccc2)sc2cccc(OC)c21	HIV Env fusion 57
Cc1noc(C)c1NC(=O)Nc1ccc2c(c1)C(=O)N([C@@H](C)CO)C[C@@H](C)[C@H](CN(C)S(C)(=O)=O)O2	none (no result: PDI inh, HIV Env fusion, PvdQ acylase, FN deposition inh)
O=C1NC(=O)C(=Cc2ccccc2)N1	none (no result: HIV Env fusion)
CC(=O)N1[C@@H]2Cn3c(cccc3=O)[C@H]1[C@@H](C(=O)N[C@@H](C)c1ccccc1)[C@@H]2CO	none (no result: PDI inh, HIV Env fusion, PvdQ acylase, FN deposition inh)
CC(C)NC(=O)N[C@H]1C=C[C@H](CC(=O)NC2Cc3ccccc3C2)O[C@H]1CO	none (no result: PDI inh, HIV Env fusion, PvdQ acylase)
COc1ccc(/C=C2\CCC/C(=C\C=N\N(C)C)C2=O)cc1	Ecoli rRNA inh -20
CC(C)NC(=O)N(C)C[C@H]1OCCCC[C@H](C)Oc2ccc(NC(=O)CCC(F)(F)F)cc2C(=O)N([C@H](C)CO)C[C@@H]1C	none (no result: PDI inh, PvdQ acylase)
O=C1C2C3C=CC(C4CC34)C2C(=O)N1Cc1ccco1 (configuration not stated)	PvdQ acylase 41
N=c1c2c(ncn1CCCO)Oc1ccc3ccccc3c1C2c1ccccc1 (configuration not stated)	Ecoli rRNA inh -19 (no result: PvdQ acylase)
CC(=O)Oc1ccccc1Cn1c(C)c(C(=O)NCc2ccc(Cl)c(Cl)c2)sc1=O	none (no result: PvdQ acylase)
COC(=O)c1ccc(CN2CCCC(CO)(Cc3ccccc3F)C2)cc1 (configuration not stated)	Ecoli rRNA inh -20
c1ccc(CNc2ncnc3scc(-c4cccs4)c23)nc1	Ecoli rRNA inh -27
CC(C)(C)N(Cc1ccccc1)C(=O)c1cccs1	none
CC(=O)Oc1ccccc1Cn1c(C)c(C(=O)NCc2cccc(Cl)c2)sc1=O	HIV Env fusion 59 (no result: PvdQ acylase)
Brc1ccccc1-c1nnc2sc(Cc3ccccc3)nn12	HIV Env fusion 57 (no result: Ecoli rRNA inh, ERp5 block)
Cc1csc2ncnc(NNC(=O)c3ccc(Cl)cc3)c12	HIV Env fusion 65.7 (no result: Ecoli rRNA inh, ERp5 block)
Cc1ccc(S(=O)(=O)N2CCN(CC(=O)Nc3ccc4c(c3)CCC4)CC2)cc1C	none (no result: Ecoli rRNA inh, ERp5 block)
COc1ccc(CN2C[C@@H](C)[C@H](OC)CN(C)C(=O)c3cc(NC(=O)c4nc5ccccc5s4)ccc3OC[C@H]2C)cc1	none (no result: PDI inh, HIV Env fusion, PvdQ acylase)
O=C1CC(=O)N(Cc2ccco2)C(=O)N1	none (no result: Ecoli rRNA inh, ERp5 block)
